Columns and labels:
Assay type in all cases: functional
HeLa = test: Cytotoxicity against human HeLa cells assessed as cell viability after 24 hrs by WST-1 assay; conditions: read-out: LD50 (the source's name)
In short: (§1)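 Cells from ATCC grown in McCoy's 5A with 10% FBS, penicillin (100 units/mL) and streptomycin (100 μg/mL) at 37 °C, 5% CO2. Seeded at 1 × 10^4 cells per well with a range of compound concentrations for 24 h. Viability read by WST-1. LD50 values reported as mean ± SD (n = 5).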

MOLT-4 = test: Cytotoxicity against human MOLT4 cells assessed as cell viability after 24 hrs by WST-1 assay; conditions: MOLT-4, 24 h, read-out: LD50 (the source's name); in short: as §1
HCT-116 = test: Cytotoxicity against human HCT116 cells assessed as cell viability after 24 hrs by WST-1 assay; conditions: HCT-116, 24 h, read-out: LD50 (the source's name); in short: as §1
Jurkat = test: Cytotoxicity against human Jurkat cells assessed as cell viability after 24 hrs by WST-1 assay; conditions: read-out: LD50 (the source's name); in short: as §1
RAW264.7 = test: Cytotoxicity against mouse RAW264.7 cells assessed as cell viability after 24 hrs by WST-1 assay; conditions: RAW264.7, 24 h, read-out: LD50 (the source's name); in short: as §1
MCF7 = test: Cytotoxicity against human MCF7 cells assessed as cell viability after 24 hrs by WST-1 assay; conditions: MCF7, 24 h, read-out: LD50 (the source's name); in short: as §1

SMILES	CC50 (HeLa) [µM]	CC50 (MOLT-4) [µM]	CC50 (HCT-116) [µM]	CC50 (Jurkat) [µM]	CC50 (RAW264.7) [µM]	CC50 (MCF7) [µM]
CCCCC/C=C/c1c(O)ccc(O)c1CO	24.6	3	5.8	3.1	5.6	14.8
CCCCCCC(O)c1c(O)ccc(O)c1CO (stereo not drawn)	> 100	> 100	69.7	> 100	55.4	> 100
CCCCCCCc1c(O)ccc(O)c1CO	77.6	5.9	61.8	8.2	20.1	93
CCCCCCC(O)c1cccc(O)c1CO (stereo not drawn)	64.2	6.2	66	8.3	26.2	> 100
CCCCC/C=C/C1=C(CO)C(=O)C[C@H](O)[C@@H]1O	> 100	> 100	> 100	> 100	> 100	> 100
CCCCC/C=C/C1=C(CO)C(=O)[C@H]2O[C@H]2[C@@H]1O	77.8	11.2	6.4	20	6.5	75
CCCCC/C=C/C1=C(CO)[C@H](O)[C@H]2O[C@H]2[C@@H]1O	> 100	> 100	> 100	> 100	> 100	> 100
Nc1ccn([C@@H]2O[C@H](CO)[C@@H](O)C2(F)F)c(=O)n1 [GEMCITABINE]	0.023	0.008	0.005	0.012	0.005	0.004

— ChEMBL document CHEMBL3286175, “Cytotoxic alkylated hydroquinone, phenol, and cyclohexenone derivatives from Aspergillus violaceofuscus Gasperini” (2014)
